Measurements from article PMC3447108 (Bioconjugate chemistry, 2012).
Like-named read-outs stand apart in the source and are kept apart here.

What was measured:
[1] = test system: retinal ganglion cell apoptosis; settings: directly applied into the vitreous humor; models of RGC degeneration; ref [6],[10]; cited from earlier work
[2] = in vivo; cited from earlier work
[3] = test system: RGC-5 cells; experiment: Non-target activation in healthy cells, LysoTracker co-localization; format: cell-based, mouse
[4] = target: T1, caspase 3 (Homo sapiens, UniProt P42574); experiment: Caspase 3 probe cleavage; format: biochemical; settings: HEPES buffer pH 7.4, 10 mM DTT, 37°C, 640/680 nm
T1 sequence (P42574 29-175 limits assumed): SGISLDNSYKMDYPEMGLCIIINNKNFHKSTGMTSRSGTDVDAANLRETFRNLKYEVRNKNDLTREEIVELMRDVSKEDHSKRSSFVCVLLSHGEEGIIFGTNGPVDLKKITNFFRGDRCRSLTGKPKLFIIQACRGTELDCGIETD
T1 sequence (P42574 176-277 limits assumed): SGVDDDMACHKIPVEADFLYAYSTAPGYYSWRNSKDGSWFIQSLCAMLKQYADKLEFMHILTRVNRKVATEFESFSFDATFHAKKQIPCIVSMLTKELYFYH
How it was run: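 Human recombinant caspase 3 (E. coli-expressed; 50 U, 1.4 × 10−6 mg) is pre-equilibrated for 10 min at 37°C in the stated buffer with 0.1% CHAPS, 10% glycerol and 1 mM EDTA. Quenched test compound (2 µM solution) is added, and fluorescence is read continuously for 30 min at 37°C. Signals are background-subtracted and normalized to enzyme mass. Initial 0–5 min rates come from linear fits; Km and kcat come from nonlinear regression of cleavage rates.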

[5] = test system: RGC-5 cells; format: cell-based, mouse; settings: FITC-annexin V; compared to 3 with Alexa Fluor 647-annexin V; data not shown
How it was run: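 RGC-5 cells are grown in phenol-free DMEM with 10% FBS at 37°C and 5% CO2. They are given 5 µM staurosporine in growth medium for 3 h, then co-incubated for 30 min with up to 10 µM quenched test compound plus FITC-annexin V. Propidium iodide (500 nM) is added for 5 min. Cells are rinsed three times in phenol-free medium and imaged by fluorescence microscopy.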

[6] = test system: RGC-5 cells; experiment: Staurosporine differentiation and morphology of RGC-5 cells; format: cell-based, mouse
[7] = test system: RGC-5 cells; experiment: Induction of apoptosis and probe activation by cytotoxic agents; format: cell-based, mouse
[8] = test system: RGC-5 cells; experiment: NMDA / glutamate excitotoxicity model; format: cell-based, mouse; settings: native and SS-differentiated; up to 5 mM, up to 48 hrs; data not shown
[9] = Figures 5–7, S9, S10 (ionomycin), Figure 6 (SS), doxorubicin data not shown

Compound: (kkkrkv) linked to a cleavage sequence consisting of L amino acids (KDEVDAPC) [compound 1]
- detection of RGC apoptosis in vivo [1]: detect RGC apoptosis in models of RGC degeneration in vivo
- systemic toxicity [2]: without the systemic toxicity of the HIV-1 Tat sequence
- probe signal in healthy cells ([3]; 2 hr exposure, fluorescence microscopy): no significant probe signal
- Pearson’s coefficient, LysoTracker compartments and activated probe ([3]; SS-differentiated RGC-5 cells, 3 hrs): 0.612
- punctate probe signal in LysoTracker-labeled compartments ([3]; healthy native and SS-differentiated RGC-5 cells, 3 hrs): delayed appearance of punctate signal
- Pearson’s coefficient, LysoTracker compartments and activated probe ([3]; native RGC-5 cells, 3 hrs): 0.566
- kcat/Km [4]: 435 (FU min^−1 µM^−1)/nM
- coincidence of probe activation with annexin V binding [5]: Identical results

Compound: CN[C@@H]1C[C@H]2O[C@@](C)([C@@H]1OC)n1c3ccccc3c3c4c(c5c6ccccc6n2c5c31)C(=O)NC4 [SS, staurosporine]
- time to differentiation morphology ([6]; 0.5 µM SS, 37°C, bright field microscopy): ≤ 1 hour
- time to completion of morphological changes ([6]; SS, room temperature): approximately 2 hours
- toxic concentration (blebbing and disruption of neurite morphology) ([6]; concentrations exceeding the value): exceeding 2 µM
- apoptosis and probe activation upon treatment [7, 9]: readily observed

Compound: COc1cccc2c1C(=O)c1c(O)c3c(c(O)c1C2=O)C[C@@](O)(C(=O)CO)C[C@@H]3O[C@H]1C[C@H](N)[C@H](O)[C@H](C)O1 [doxorubicin]
- apoptosis and probe activation upon treatment [7]: readily observed

Compound: CN[C@H](CC(=O)O)C(=O)O [NMDA]
- loss in viability [8]: no loss in viability

Compound: C[C@H](CCC(=O)O)C[C@H](C)C[C@H](C)C(=O)/C=C(\O)[C@H](C)C[C@H](C)C/C=C/[C@@H](C)[C@@H](O)[C@@H](C)[C@@H](O)C[C@@H]1CC[C@@](C)([C@H]2CC[C@@](C)([C@@H](C)O)O2)O1 [ionomycin]
- apoptosis and probe activation upon treatment [7, 9]: readily observed
